ChEMBL document CHEMBL1124846, “Synthesis, antiproliferative, and antiviral activity of certain 4-substituted and 4,5-disubstituted 7-[(1,3-dihydroxy-2-propoxy)methyl]pyrrolo[2,3-d]pyrimidines” (J Med Chem, 1990)

Experiments:
Mus musculus [1] = experiment: Compound was evaluated for percent mortality of mice inoculated with murine cytomegalovirus at a concentration of 5.6 mg/kg at 24 h; assay type: ADME, organism-based; parameters: dose 5.6 mg/kg; settings: in vivo
Method in brief: (§1)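 Three-week-old female Swiss Webster mice infected ip with 2×10^5 PFU MCMV Smith strain; groups of 15 given drug ip twice daily for 5 days, starting 6, 24 or 48 h after inoculation. Toxicity controls received drug without virus. Mortality followed daily for 21 days; final mortality compared with placebo by Fisher Exact Test.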

Mus musculus [2] = experiment: Compound was evaluated for mean day of death at 16.7 mg/kg at 48 h; assay type: functional
Method in brief: (§2)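 Three-week-old female Swiss Webster mice inoculated ip with 2×10^5 PFU MCMV Smith strain. Groups of 15 dosed ip twice daily for 5 days, starting 6, 24 or 48 h post-inoculation. Held 21 days with daily mortality checks. Final mortality and mean day of death (dying animals) computed. Mortality versus placebo by Fisher Exact Test, MDD by Mann–Whitney U-rank test.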

Mus musculus [3] = experiment: Compound was evaluated for mean day of death at 5.6 mg/kg at 24 h; assay type: functional; method in brief: as §2
Mus musculus [4] = experiment: Compound was evaluated for percent mortality of mice inoculated with murine cytomegalovirus at a concentration of 5.6 mg/kg; drug toxicity control; assay type: functional; method in brief: as §1
Mus musculus [5] = experiment: Compound was evaluated for percent mortality of mice inoculated with murine cytomegalovirus at a concentration of 1.9 mg/kg at 48 h; assay type: organism-based; parameters: dose 1.9 mg/kg; settings: in vivo; method in brief: as §2
Mus musculus [6] = experiment: Compound was evaluated for percent mortality of mice inoculated with murine cytomegalovirus at a concentration of 50 mg/kg at 24 h; assay type: ADME, organism-based; parameters: dose 50 mg/kg; settings: in vivo; method in brief: as §1
Human alphaherpesvirus 1 [7] = experiment: Inhibition of herpes simplex virus (HSV-1) in plaque reduction assay; assay type: functional, organism-based
Method in brief: (§3)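 HSV-1 S-148 strain plaque reduction in BSC-1 monkey kidney monolayers, with about 100 PFU inoculum and compound dissolved in the overlay medium. IC50 came from linear regression of percent inhibition against log concentration, with a positive control in each set.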

Mus musculus [8] = experiment: Compound was evaluated for mean day of death at 1.9 mg/kg at 6 h; assay type: functional; method in brief: as §2
Mus musculus [9] = species on record: Mus musculus; experiment: Inhibition of herpes simplex virus […](HSV-2) in mouse embryo fibroblasts cell lines was determined by plaque assay; assay type: functional, organism-based; settings: Fibroblast
Method in brief: (§4)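 Plaque reduction used MCMV Smith in primary mouse embryo fibroblasts, HCMV AD169 in low-passage HFF, and HSV-1 E-377 and HSV-2 MS in MEF, rabbit kidney or HFF. IC50 was determined against untreated controls; two or more experiments.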

Homo sapiens = species on record: Homo sapiens; experiment: Inhibition of AD169 strain human cytomegalo virus (HCMV) in human foreskin fibroblasts cell lines was determined by plaque assay; assay type: functional, organism-based; settings: Fibroblast; method in brief: as §4
[10] = Compound was evaluated for percent mortality of mice inoculated with murine cytomegalovirus at a concentration of 1.9 mg/kg; drug toxicity control; assay type: organism-based; parameters: dose 1.9 mg/kg; settings: mouse, in vivo
Method in brief: (§5)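 Drug toxicity control: uninfected three-week-old female Swiss Webster mice, groups of 15, dosed ip twice daily for 5 days. Held 21 days with daily mortality checks. Final mortality and mean day of death for animals that died were calculated.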

Mus musculus [11] = experiment: Compound was evaluated for percent mortality of mice inoculated with murine cytomegalovirus at a concentration of 5.6 mg/kg at 6 h; assay type: ADME, organism-based; parameters: dose 5.6 mg/kg; settings: in vivo; method in brief: as §1
Mus musculus [12] = experiment: Compound was evaluated for percent mortality of mice inoculated with murine cytomegalovirus at a concentration of 1.9 mg/kg at 6 h; assay type: organism-based; parameters: dose 1.9 mg/kg; settings: in vivo; method in brief: as §2
Mus musculus [13] = experiment: Compound was evaluated for 15 mice treated ip twice daily for 5 days at a dose of 1.9 mg/kg at 6 hr followed (MCMV) virus inoculation; assay type: functional; settings: route intraperitoneal; method in brief: as §2
Mus musculus [14] = experiment: Compound was evaluated for mean day of death at 5.6 mg/kg at 48 h; assay type: functional; method in brief: as §2
Mus musculus [15] = experiment: Compound was evaluated for 15 mice treated ip twice daily for 5 days at a dose of 5.6 mg/kg at 48 hr followed (MCMV) virus inoculation; assay type: functional; settings: route intraperitoneal; method in brief: as §2
[16] = Inhibition of herpes simplex virus (HSV-2) in human foreskin fibroblasts cell lines was determined by plaque assay; settings: Fibroblast
Mus musculus [17] = experiment: Compound was evaluated for mean day of death at 50 mg/kg at 24 h; assay type: functional; method in brief: as §2
Mus musculus [18] = experiment: Compound was evaluated for mean day of death at 16.7 mg/kg at 6 h; assay type: functional; method in brief: as §2
Mus musculus [19] = experiment: Compound was evaluated for mean day of death at 50 mg/kg at 6 h; assay type: functional; method in brief: as §2
Mus musculus [20] = experiment: Compound was evaluated for percent mortality of mice inoculated with murine cytomegalovirus at a concentration of 50 mg/kg; drug toxicity control; assay type: functional; method in brief: as §1
Mus musculus [21] = experiment: Compound was evaluated for mean day of death at 16.7 mg/kg at 24 h; assay type: functional; method in brief: as §2
[22] = Inhibition of herpes simplex virus type 1(HSV-1) in monkey kidney cell was determined by plaque assay; assay type: functional, cell-based; settings: Cercopithecidae; method in brief: as §3
Mus musculus [23] = experiment: Compound was evaluated for 15 mice treated ip twice daily for 5 days at a dose of 5.6 mg/kg followed (MCMV) virus inoculation; assay type: functional; settings: route intraperitoneal
Mus musculus [24] = experiment: Compound was evaluated for 15 mice treated ip twice daily for 5 days at a dose of 16.7 mg/kg at 48 hr followed (MCMV) virus inoculation; assay type: functional; settings: route intraperitoneal; method in brief: as §2
[25] = Inhibition of herpes simplex virus type 1(HSV-1) in mouse embryo fibroblasts cell lines was determined by plaque assay; settings: Fibroblast
Human alphaherpesvirus 1 [26] = experiment: Inhibition of herpes simplex virus (HSV-1) in yield reduction assay; assay type: functional, organism-based
Mus musculus [27] = experiment: Compound was evaluated for mean day of death at 5.6 mg/kg at 6 h; assay type: functional; method in brief: as §2
Mus musculus [28] = experiment: Compound was evaluated for 15 mice treated ip twice daily for 5 days at a dose of 50 mg/kg followed (MCMV) virus inoculation; assay type: functional; settings: route intraperitoneal
[29] = Compound was evaluated for cytotoxic activity against HFF cells; assay type: functional, cell-based; settings: Homo sapiens
Method in brief: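 Visual cytotoxicity in uninfected areas of plaque-reduction cultures. HFF cells grown in MEM(E) + 10% FBS for HCMV (Towne) assays; BSC-1 cells for HSV-1 (S-148) assays. Drug in overlay medium. Cytopathology scored 0 to 4+ at 35- and 60-fold magnification on the staining day.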

Mus musculus [30] = experiment: Compound was evaluated for percent mortality of mice inoculated with murine cytomegalovirus at a concentration of 1.9 mg/kg at 24 h; assay type: organism-based; parameters: dose 1.9 mg/kg; settings: in vivo; method in brief: as §2
Mus musculus [31] = species on record: Mus musculus; experiment: Cytotoxicity of human simplex virus type 1 in mouse embryo fibroblasts cells; settings: Fibroblast
Mus musculus [32] = experiment: Compound was evaluated for mean day of death at 16.7 mg/kg; drug toxicity control; assay type: functional; method in brief: as §5
Mus musculus [33] = experiment: Compound was evaluated for 15 mice treated ip twice daily for 5 days at a dose of 5.6 mg/kg at 24 hr followed (MCMV) virus inoculation; assay type: functional; settings: route intraperitoneal; method in brief: as §2
Mus musculus [34] = experiment: Compound was evaluated for 15 mice treated ip twice daily for 5 days at a dose of 1.9 mg/kg at 48 hr followed (MCMV) virus inoculation; assay type: functional; settings: route intraperitoneal; method in brief: as §2
[35] = Cytotoxicity of human simplex virus type 1 in monkey kidney cells; assay type: functional, cell-based; settings: Cercopithecidae
Method in brief: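 Visual cytotoxicity was scored in uninfected cells of the same host monolayers used for the plaque assays, on a 0 to 4+ scale at 35- and 60-fold magnification, at the time plaques were counted.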

Mus musculus [36] = experiment: Compound was evaluated for 15 mice treated ip twice daily for 5 days at a dose of 50 mg/kg at 6 hr followed (MCMV) virus inoculation; assay type: functional; settings: route intraperitoneal; method in brief: as §2

## Nc1ncnc2c1c(Br)cn2COC(CO)CO
Mus musculus [1]
  Mortality: 20%
Mus musculus [2]
  MDD: 8.4
Mus musculus [3]
  MDD: 6.3
Mus musculus [4]
  mortality at 5.6 mg/kg: 0%
Mus musculus [5]
  Mortality: 67%
Mus musculus [6]
  Mortality: 93%
Human alphaherpesvirus 1 [7]
  IC50: 2000 nM
Mus musculus [8]
  MDD: 6.2
Mus musculus [9]
  IC50: 1900 nM
Homo sapiens
  IC50: 600 nM
[10]
  Mortality: 0%
Mus musculus [11]
  Mortality: 7%
Mus musculus [12]
  Mortality: 33%
Mus musculus [13]
  Activity: 5
Mus musculus [14]
  MDD: 5.5
Mus musculus [15]
  Activity: 6
[16]
  IC50: 300 nM
Mus musculus [17]
  MDD: 8.8
Mus musculus [18]
  MDD: 8.7
Mus musculus [19]
  MDD: 10.8
Mus musculus [20]
  mortality at 50 mg/kg: 0%
Mus musculus [21]
  MDD: 7.1
[22]
  IC50: 2000 nM
Mus musculus [23]
  Activity: 0
Mus musculus [24]
  Activity: 13
[25]
  IC50: 1900 nM
Human alphaherpesvirus 1 [26]
  IC90: 17000 nM
Mus musculus [27]
  MDD: 8
Mus musculus [28]
  Activity: 0
[29]
  IC50: > 100000 nM
Mus musculus [30]
  Mortality: 60%
Mus musculus [31]
  IC50: > 158000 nM
Mus musculus [32]
  MDD: 5
Mus musculus [33]
  Activity: 3
Mus musculus [34]
  Activity: 10
[35]
  IC50: > 100000 nM
Mus musculus [36]
  Activity: 9
